{"data": "Results pooled from the literature", "note": "Protocols differ between the studies behind these lines."}
{"SMILES": "CNCc1cc(-c2ccccc2F)n(S(=O)(=O)c2cccnc2)c1", "system": "Sprague-Dawley rat, plasma", "conditions": "oral, 10 mg/kg", "measurement": "Vd/F", "result": "32.2 L/kg"}
{"SMILES": "CC(=O)Nc1nnc(N2CCN([C@@H](C)c3ccc4c(c3)OCO4)CC2)s1", "system": "monkey, plasma", "conditions": "1 µM", "measurement": "fraction unbound", "result": 0.068}
{"SMILES": "c1ccc(-c2nc(NCc3nc4ccccc4o3)c3ccccc3n2)nc1", "assay": "metabolic stability", "system": "mouse, liver microsomes", "measurement": "microsomal CLint", "result": "119 µL/min/mg"}
{"SMILES": "C#Cc1cccc(Nc2ncnc3cc(OCCOC)c(OCCOC)cc23)c1", "system": "male Sprague-Dawley rat, plasma", "conditions": "oral, 12 mg/kg, single dose", "measurement": "Vd/F", "result": "4.3 L/kg"}
{"SMILES": "Oc1c(Br)cc(Cl)c2cccnc12", "system": "Sprague-Dawley rat, plasma", "conditions": "subcutaneous, 10 mg/kg", "measurement": "Vd/F", "result": "15.1 L/kg"}
{"SMILES": "O=C(O)C1CCN(c2nc(-c3ccccn3)nc3ccccc23)C1 (stereo not shown)", "assay": "metabolic stability", "system": "mouse, liver microsomes", "measurement": "microsomal CLint", "result": "< 1 µL/min/mg"}
{"SMILES": "Cc1ccc(-c2nc3ccccc3o2)cc1NC(=O)c1cc([N+](=O)[O-])c(N2CCNCC2)cc1Cl", "assay": "metabolic stability", "system": "CD-1 mouse, liver microsomes", "conditions": "1 µM, 1 h, pH 7.4", "measurement": "scaled CLint", "result": "12 mL/min/kg"}
{"SMILES": "c1ccc(-c2nc(N3CCc4cccnc4C3)c3ccccc3n2)nc1", "assay": "metabolic stability", "system": "mouse, liver microsomes", "measurement": "microsomal CLint", "result": "520 µL/min/mg"}
{"SMILES": "O=C(CCCCCCC(=O)Nc1ccccc1)NO", "system": "cat, serum", "conditions": "oral, 250 mg/m², single dose", "measurement": "Cmax", "result": "39 ng/mL"}
{"SMILES": "Cc1cc(Cl)c(Cl)cc1NC(=O)c1ccc(N2CCNCC2)nc1", "assay": "metabolic stability", "system": "CD-1 mouse, liver microsomes", "conditions": "1 µM, 1 h, pH 7.4", "measurement": "scaled CLint", "result": "47 mL/min/kg"}
